GSK3B inh: human GSK3beta kinase inhibition. P49841. GST-GSK3beta kinase, ADP-Glo luminescence, 60 min; active compounds read low. AID 2097. 300,000 tested, 0.038% active. activity score (negative = inhibition), % at 10 µM;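 active = more than half of replicate wells score below -50%, meaning over 50% inhibition versus plate controls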
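Test system: GST-fused GSK3beta enzyme, cell-free | Quantity: 1.6 ng GST-GSK3beta enzyme per well | Reagent: 25 µM ATP with peptide substrate | Schedule: 60 min enzyme reaction, room temperature | Signal: Luminescent ADP-Glo measurement of ADP formed | Read-out basis: Score relative to plate controls | Control set: DMSO and 20 µM GW8510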
Env fusion inh: blocks HIV Env-driven cell-cell fusion; 360,000 tested, 1.1% active; AID 651610; HeLa-JRFL Env/CEM21 cell fusion, luciferase; inhibition, % at 12.3 µM;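 active = mean replicate inhibition score of at least 50 and every replicate individually at or above 50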
CDK5 inh: blocks human CDK5/p35 kinase activity. Q00535+Q15078. inhibition, % at 10 µM. 330,000 tested, 0.01% active. Recombinant CDK5/p35, ADP-Glo luminescence, 60 min;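 active = highest replicate inhibition of at least 50% and at least 75% of replicates reaching 50%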
GSK3 alpha inh: inhibitors of human GSK-3 alpha kinase | ADP-Glo luminescence, 60 min | inhibition, % at 10 µM | 320,000 tested, 0.1% active;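 active = more than half of replicates show inhibition above 20%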;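 note: GST-tagged GSK-3 alpha with peptide substrate and 25 µM ATP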
STK33 kinase inh: blocks human STK33 kinase activity; purified STK33, MBP phosphorylation, ADP-Glo luminescence; 320,000 tested, 0.073% active; inhibition, % at 10 µM; Q9BYT3;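 active = inhibition at or above 25%, using the most active replicate where run in duplicate; inactive = inhibition below 25%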
Target sequence (Q9BYT3 whole entry, looked up): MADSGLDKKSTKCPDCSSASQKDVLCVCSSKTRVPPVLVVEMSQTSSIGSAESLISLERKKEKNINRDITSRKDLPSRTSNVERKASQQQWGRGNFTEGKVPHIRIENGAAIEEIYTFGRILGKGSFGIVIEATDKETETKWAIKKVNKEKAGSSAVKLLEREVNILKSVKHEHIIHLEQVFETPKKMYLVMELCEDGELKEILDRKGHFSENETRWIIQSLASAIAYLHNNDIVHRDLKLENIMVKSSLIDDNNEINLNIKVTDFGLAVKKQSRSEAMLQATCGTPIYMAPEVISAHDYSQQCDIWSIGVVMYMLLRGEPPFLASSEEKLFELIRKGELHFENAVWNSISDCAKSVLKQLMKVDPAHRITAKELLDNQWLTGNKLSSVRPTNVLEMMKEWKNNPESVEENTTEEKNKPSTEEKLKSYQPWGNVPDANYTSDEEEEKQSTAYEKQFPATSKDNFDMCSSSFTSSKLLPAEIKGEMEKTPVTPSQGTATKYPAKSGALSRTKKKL
INS-1E GSIS act: primary screen for activators of insulin secretion dependent on glucose, INS-1E cells, GLuc reporter luminescence | INS-1E GLuc reporter insulin secretion, 2-3 h | activation, % at 16.6 µM | 370,000 tested, 0.61% active;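 active = lowest replicate activation of at least 40%, so every replicate reaches that level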
Numbers stand for hits; - = inactive; ? = inconclusive; . = not tested or not shown; [ ] = another dose, or the depositor's remark. An excerpt weighted towards active compounds, which were near 1.4% of everything screened.

SMILES | GSK3B inh | Env fusion inh | CDK5 inh | GSK3 alpha inh | STK33 kinase inh | INS-1E GSIS act
CCNC(=S)N/N=C/c1ccc(OCCOc2ccccc2C)cc1 | - | - | - | - | - | 137
CCCC#Cc1cnc2c(c1)C(=O)N([C@@H](C)CO)C[C@@H](C)[C@@H](CN(C)C(=O)NCCC)O2 | . | - | . | . | . | -
O=C(C[C@@H]1C=C[C@H](NS(=O)(=O)c2ccc(F)cc2)[C@H](CO)O1)NCc1ccc(Cl)c(Cl)c1 | . | - | . | . | . | -
Cc1ccc2c(Cl)c(C)c(N3CCCCC3)nc2n1 | - | - | - | - | - | 53
C[C@@H]1CCCCO[C@H](CN(C)C(=O)Nc2ccc(C(F)(F)F)cc2)[C@@H](C)CN([C@@H](C)CO)C(=O)c2cc(NS(=O)(=O)c3ccc(Cl)cc3)ccc2O1 | . | ? | . | . | . | -
C[C@@H]1CCCCO[C@H](CN(C)C(=O)C2CCCCC2)[C@H](C)CN([C@H](C)CO)C(=O)c2cc(N(C)C)ccc2O1 | . | - | . | . | . | -
Cn1nc(-c2ccccn2)nc2c(=O)n(C)c(=O)nc1-2 | - | 68 | - | - | - | -
Cc1ccccc1S(=O)(=O)N[C@@H]1CC[C@@H](CCn2cc(Cc3ccccc3)nn2)O[C@@H]1CO | . | - | . | . | . | -
Cc1ccc2cc(C#N)c(SCC(=O)NNC(=O)Cc3ccccc3)nc2c1 | . | - | - | . | . | 127
O=C(Nc1ccc(S(=O)(=O)NCc2cccnc2)cc1)c1ccco1 | - | 65.4 | - | - | - | .
CCOC(=O)[C@]12CCCC=C1N(CCC1=CCCCC1)C(=O)[C@H](CC(=O)NCCC(C)C)C2 | . | - | . | . | . | -
CC(C)(C)C1=Nn2c(nnc2C2CCCCC2)SC1 | - | - | - | - | - | 81
C=CCOC(=O)C1=C(C)NC(SCC(=O)Nc2ccc(C)c(Cl)c2)=C(C#N)C1c1ccco1 (configuration not stated) | - | 55.4 | - | - | - | .
C[C@@H]1CN([C@H](C)CO)C(=O)Cc2cc(NS(C)(=O)=O)ccc2O[C@H]1CN(C)Cc1ccc(-c2ccccc2)cc1 | . | - | . | . | . | -
CCOC(=O)Cn1c(-c2ccccc2)nc2ccccc2c1=O | - | - | - | - | - | -
COc1ccc(C(O)c2nc3ccccc3n2C)cc1OC (configuration not stated) | - | 74 | - | - | - | .
COc1ccc(-c2cccc(NS(=O)(=O)c3ccccc3[N+](=O)[O-])c2)nn1 | - | - | - | - | - | -
CC(=O)c1ccc(N(C(=O)Cc2c[nH]c3ccccc23)C(C(=O)NC2CCCCC2)c2cccs2)cc1 (configuration not stated) | - | - | - | - | - | .
COc1ccc(S(=O)(=O)N(C)C[C@H]2Oc3c(NC(=O)Nc4ccccc4)cccc3C(=O)N([C@H](C)CO)C[C@H]2C)cc1 | . | - | . | . | . | .
O=C(CSc1nc2ccccc2c(=O)n1Cc1ccc(F)cc1)NCc1cccs1 | - | 62 | - | - | - | -
CCNC(=O)C[C@@H]1CC[C@@H]2[C@@H](COc3ccc(NC(=O)C4CCCCC4)cc3C(=O)N2C)O1 | . | - | . | . | . | -
COc1ccc(S(=O)(=O)Nc2ccc3c(c2)C(=O)N([C@@H](C)CO)C[C@H](C)[C@H](CN(C)C(=O)NC(C)C)OCCCC[C@H](C)O3)cc1 | . | 92.7[16.7 µM] | . | . | . | -
CC(=O)Nc1ccc(/C=C(\C#N)S(=O)(=O)c2ccc(C)cc2)cc1 | . | - | - | - | - | 60
COc1ccc(/C=N/NC(=O)CCn2c3ccccc3c3ccccc32)cc1OC | - | - | - | - | - | 54
O=C1c2cnc3ncnn3c2CC2c3ccccc3CCN12 (configuration not stated) | - | - | - | - | - | -
SMILES | GSK3B inh | Env fusion inh | CDK5 inh | GSK3 alpha inh | STK33 kinase inh | INS-1E GSIS act
c1ccc(-c2csc3ncnc(NCc4ccccn4)c23)cc1 | - | - | - | - | - | .
Cc1noc(C)c1S(=O)(=O)Nc1ccc2c(c1)CC(=O)N([C@H](C)CO)C[C@H](C)[C@H](CN(C)C(=O)Nc1ccc(C(F)(F)F)cc1)O2 | . | - | . | . | . | -
Cc1nc2scc(-c3ccccc3)c2c(=O)o1 | - | - | - | - | - | -
NS(=O)(=O)c1ccc(CCNC(=O)CN2CCN(c3cccc(Cl)c3)CC2)cc1 | - | - | - | - | - | -
CCC(C(=O)c1ccccc1)N(C(=O)c1ccccc1Cl)N1C(=O)C2C3C=CC(C3)C2C1=O (configuration not stated) | - | 109 | - | . | - | .
C[C@H](CO)N1C[C@H](C)[C@H](CN(C)C(=O)Nc2ccc(C(F)(F)F)cc2)OCCCC[C@H](C)Oc2ccc(NS(=O)(=O)c3ccc(F)cc3)cc2C1=O | . | 58.8[16.7 µM] | . | . | . | -
O=C(OC1CCOC1=O)c1cc(-c2ccc(Cl)cc2)nc2ccccc12 (configuration not stated) | - | - | - | - | - | 55.7
CCNc1ccc(C(=O)OCC(=O)NCc2ccccc2Cl)cc1[N+](=O)[O-] | - | - | - | - | - | 58.8
CCC(=O)N1CC2(C1)[C@H](c1ccccc1)[C@@H](CO)N2CC1CCCC1 | . | . | . | . | . | -
O=C(Cc1ccccn1)NCC[C@@H]1CC[C@H](NC(=O)CN2CCOCC2)[C@H](CO)O1 | . | - | . | . | . | -
C[C@@H]1CCCCO[C@H](CN(C)C(=O)NC2CCCCC2)[C@H](C)CN([C@@H](C)CO)C(=O)c2cc(NC(=O)NC3CCCCC3)ccc2O1 | . | - | . | . | . | -
Cc1cccc(N2CCN(C(=O)CCCSc3nc4ccccc4[nH]3)CC2)c1C | - | 74 | - | - | - | -
Cc1ccc(-c2nn3c(C)nnc3s2)cc1NC(=O)c1ccc(-c2cccc(Cl)c2)o1 | - | - | - | . | . | .
OC(CNCCc1ccc(C(F)(F)F)cc1)COc1cccc2ccccc12 (configuration not stated) | - | - | - | - | - | 506
Cc1noc(C)c1S(=O)(=O)N(C)C[C@H]1Oc2ccc(NC(=O)NC(C)C)cc2CC(=O)N([C@H](C)CO)C[C@H]1C | . | - | . | . | . | -
O=C(Cn1c(=O)n(CC2CCCO2)c(=O)c2ccccc21)c1ccc(Cl)c(Cl)c1 (configuration not stated) | - | 58 | - | - | - | .
COCCN(C(=O)COC(=O)C12CC3CC(CC(Cl)(C3)C1)C2)c1c(N)n(Cc2ccccc2)c(=O)[nH]c1=O | - | 68 | - | - | - | -
COc1ccc(S(=O)(=O)Nc2cccc(-c3ccc4nncn4n3)c2)cc1F | - | - | - | . | - | 42
c1cc2c(cc1C1=Nn3c(nnc3C3CCCCC3)SC1)OCO2 | - | - | - | - | - | .
C[C@@H]1CN([C@@H](C)CO)C(=O)c2cc(NC(=O)c3ccncc3)ccc2O[C@@H](C)CCCCO[C@H]1CN(C)S(=O)(=O)c1ccc(F)cc1 | . | - | . | . | . | -
CCCCCCCCN1C(=O)[C@H](CC(=O)NCc2cccs2)C[C@@]2(C(=O)OCC)CCCC=C12 | . | 88 | . | . | . | -
COc1ccc(C(C(=O)NC2CCCCC2)N(Cc2cccs2)C(=O)Cc2c[nH]c3ccccc23)cc1 (configuration not stated) | - | ? | - | - | - | .
CC(C)C(=O)Nc1ccc2c(c1)C(=O)N(C)[C@H]1CC[C@H](CC(=O)N[C@H](C)c3ccccc3)O[C@@H]1CO2 | . | - | . | . | . | -
O=[N+]([O-])c1ccccc1S(=O)(=O)Nc1ccc(-c2ccc3nncn3n2)cc1 | - | - | - | - | - | 49
CCOCCCn1c(SCC(=O)NCc2ccco2)nc2c(sc3ccccc32)c1=O | - | 56 | - | - | - | -
CCCNC(=O)C[C@@H]1C[C@H]2c3cc(NC(=O)c4cccnc4)ccc3O[C@H]2[C@H](CO)O1 | . | 71.1[16.7 µM] | . | . | . | -
COc1ccc(C2=NN(C(=O)c3ccccc3)C(c3ccc(OC)c(OC)c3)C2)cc1OC (configuration not stated) | - | - | - | . | . | -
Cc1ccc2c(c1)N(C(C)C(=O)NCc1cccs1)C(=O)CO2 (configuration not stated) | - | - | - | - | - | 51.0
